Data set [1] can be described thus: Partition coefficient, log P of the compound. The settings on record: octanol/water. The data set is classed as physicochemical.
A short description of data set [2]: Inhibition of soybean 15-lipoxygenase. On the set-up: species or system Glycine max. In a few lines: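 Soybean 15-lipoxygenase with linoleic acid substrate (final 134 µM) in 0.1 M borate buffer pH 9 at 20 ± 1 °C. Absorbance read at 234 nm for 60 s after enzyme addition. Inhibitor plus linoleic acid served as blank. At least six controls and three tubes per inhibitor solution. Enzyme kept on ice, with controls run at intervals. IC50 from linear interpolation around 50% activity.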

By logP is commonly meant the decadic logarithm of the partition coefficient of the neutral form, usually between octanol and water. Read a low logP as lower lipophilicity. Usually IC50 stands for the concentration at which inhibition is half-maximal. Lower therefore signals inhibition by little substance. As for `C=CCc1ccc(OC(=O)c2cccc(Cl)c2)c(OC)c1`, in data set [1], the lipophilicity (logP) worked out at 2.79. In addition, 5.2 µM corresponded to half-maximal inhibition in data set [2] (IC50). `C=CCc1ccc(OC(=O)c2cccc(OC)c2)c(OC)c1` displayed a lipophilicity (logP) in data set [1] of 1.86. In data set [2], this compound registered a concentration for half-maximal inhibition (IC50) of 23 µM. The compound `C=CCc1ccc(OC(=O)c2cccc(F)c2)c(OC)c1` yielded a log partition coefficient (logP) in data set [1] of 2.7. In addition, the IC50 in data set [2] is 2.1 µM.

On to `C=CCc1ccc(OC(=O)c2ccc(F)cc2)c(OC)c1`, for which the logP in data set [1] is 2.7. Moreover, the midpoint of inhibition in data set [2], the IC50, lay at 7.2 µM. Turning to `C=CCc1ccc(OC(=O)C2CCCCC2)c(OC)c1`, the logP in data set [1] turned out to be 3.52. In data set [2], this compound gave a concentration for half-maximal inhibition (IC50) of 2.2 µM. In data set [1], `C=CCc1ccc(OC(=O)c2ccc(OC)cc2)c(OC)c1` returned a lipophilicity (logP) of 1.86. This compound had an IC50 in data set [2] of 19 µM. For the compound `C=CCc1ccc(OC(=O)c2ccccc2C)c(OC)c1`, the logP in data set [1] is 2.87. In addition, in data set [2], the IC50 was found to be 77.2 µM. The compound `C=CCc1ccc(OC(=O)c2cccnc2)c(OC)c1` returned a logP in data set [1] of 0.86. Further, in data set [2], the 50% inhibitory concentration (IC50) came out at 1.7 µM. `C=CCc1ccc(OC(=O)c2cccc(C)c2)c(OC)c1`: the lipophilicity (logP) in data set [1] was found to be 2.87. For the same compound, the IC50 in data set [2] is 11.4 µM. In data set [1], `C=CCc1ccc(OC(=O)c2ccc(Cl)cc2)c(OC)c1` returned a log partition coefficient (logP) of 2.79. Besides, the IC50 in data set [2] was found to be 134 µM. For `C=CCc1ccc(OC(=O)c2ccccn2)c(OC)c1`, the lipophilicity (logP) in data set [1] is 0.86. This compound also gave an IC50 in data set [2] of 33.3 µM.

For `C=CCc1ccc(OC(=O)C23CC4CC(CC(C4)C2)C3)c(OC)c1`, the logP in data set [1] was determined as 4.82. Besides, in data set [2], the midpoint of inhibition, the IC50, lay at 0.017 µM. In turn, `C=CCc1ccc(OC(=O)c2ccncc2)c(OC)c1` returned a logP in data set [1] of 0.86. In addition, in data set [2], 2.3 µM corresponded to half-maximal inhibition (IC50). As to `C=CCc1ccc(OC(=O)c2ccc(C)cc2)c(OC)c1`, the logP in data set [1] came out at 2.87. For the same compound, in data set [2], the IC50 stood at 14.6 µM. Consider `C=CCc1ccc(OC(=O)c2ccccc2Cl)c(OC)c1`, for which, in data set [1], the logP was 2.79. Also, in data set [2], the half-inhibitory concentration (IC50) stood at 168 µM. For the compound `C=CCc1ccc(OC(=O)c2ccccc2F)c(OC)c1`, the logP in data set [1] worked out at 2.7. The IC50 in data set [2] amounted to 6.7 µM. For `C=CCc1ccc(O)c(OC)c1` [EUGENOL], the IC50 in data set [2] came out at 34.6 µM. In data set [1], `C=CCc1ccc(OC(=O)c2ccccc2)c(OC)c1` [EUGENYL BENZOAT] came in with a log partition coefficient (logP) of 2.25. Further, in data set [2], half-maximal inhibition (IC50) required 4.4 µM.

For the origin of these results see ChEMBL document CHEMBL1143966, “Design and synthesis of eugenol derivatives, as potent 15-lipoxygenase inhibitors” (Bioorg Med Chem, 2008).
